Assay results pooled from the literature.
Protocols differ between the studies behind these lines.
Target: Insulin receptor-related protein (INSRR, Homo sapiens, UniProt P14616)

Cc1cnc(Nc2ccc(C(=O)N3CCC(N4CCCC4)CC3)cc2)nc1-c1cc2ccccc2s1
remaining binding (binding; competition with immobilised ligand; 1 µM): 44%

c1cncc(-c2cccc(Nc3nccc(NC4CCCCC4)n3)c2)c1
remaining binding (binding; competition with immobilised ligand; 10 µM): 74%

COc1cc(-c2cn(C3CCc4ccccc4N(CC(F)(F)F)C3=O)nn2)ccc1-n1ccc(C)n1 (stereo not shown)
remaining binding (cell-free assay; competition with immobilised ligand; 1 µM): 100%

O=C(c1ccc(Nc2ncc(Cl)c(-c3ccc(Cl)s3)n2)cc1)N1CCC(N2CCCC2)CC1
remaining binding (binding; competition with immobilised ligand; 1 µM): 23%

O=C(Nc1cnc(Oc2ccc(F)cc2)nc1)N1CCc2ncccc2[C@@H]1c1ccc(F)cc1
remaining binding (cell-free assay; competition with immobilised ligand; 1 µM): 84%

COc1cnc(Nc2cccc(S(N)(=O)=O)c2)nc1N1CCN(c2ccccc2)C(=O)C1
remaining binding (binding; competition with immobilised ligand; 1 µM): 100%

CN(c1nccc(-c2cnn3ncccc23)n1)C1CC1
remaining binding (binding; 1 µM): 100%

FC(F)(F)Oc1cccc(-c2cnc3ccc(-c4ccncc4)nn23)c1
remaining binding (cell-free assay; competition with immobilised ligand; 5 µM): 96%

O=C(NCCCN1CCOCC1)c1ccc(Nc2nccc(-c3cc4ccccc4s3)n2)cc1
remaining binding (binding; competition with immobilised ligand; 1 µM): 100%

CN(CCCC(F)(F)F)c1nccc(-c2cnn3ncccc23)n1
remaining binding (binding; 1 µM): 100%

C[C@@H]1CN(c2cc(-c3nn(C)c4ccc(OC5(C)CC5)cc34)ncn2)C[C@H](C)O1
remaining binding (cell-free assay; competition with immobilised ligand; 1 µM): 91%

c1cnn2ncc(-c3ccnc(N4CCC45COC5)n3)c2c1
remaining binding (binding; 1 µM): 93%

CNCc1ccccc1-c1csc([C@@H](C)Nc2nc(C)nc3cc(OC)c(OC)cc23)c1
remaining binding (cell-free assay; competition with immobilised ligand; 1 µM): 95%

CN(C)c1nccc(-c2cnn3ncccc23)n1
remaining binding (binding; 1 µM): 92%

C[C@@H](c1ccc(-n2cnc3c(N)ncnc32)cc1)N1CCc2nn(C)c(Cc3ccccc3)c2C1=O
remaining binding (binding; competition with immobilised ligand; 0.1 µM): 91%

N[C@@H]1CCN(c2nccc(-c3cnn4ncccc34)n2)C1
remaining binding (binding; 1 µM): 100%

CCC(=O)N[C@H]1CC[C@@H](C(=O)N(C)c2ccc(-c3nc4ccccc4o3)cc2)C1
remaining binding (cell-free assay; competition with immobilised ligand; 1 µM): 100%

CN(C)c1ncc(F)c(-c2cnn3ncccc23)n1
remaining binding (binding; 1 µM): 100%

C[C@@]1(Cc2ccc(C#N)cc2)C(=O)N(c2cc(Cl)cc(Cl)c2)c2ncc(C(=O)NC3(c4nc(C5CCC5)no4)CC3)n21
remaining binding (cell-free assay; competition with immobilised ligand; 1 µM): 100%

O=C(Nc1c[nH]nc1C(=O)NC1CCNCC1)c1cc(F)cc(F)c1
remaining binding (binding; competition with immobilised ligand; 1 µM): 92%

Cc1cnn2ncc(-c3ccnc(N(C)C)n3)c2c1
remaining binding (binding; 1 µM): 97%

CN(C)C(=O)Cn1cc(-c2nc(C3(c4ccc(-c5cnc(N)nc5)cc4)CC3)no2)cn1
remaining binding (cell-free assay; competition with immobilised ligand; 1 µM): 100%
